# Assay results published in ChEMBL document CHEMBL1932981, “Synthesis of novel 2, 5-dihydrofuran derivatives and evaluation of their anticancer activity” (Eur J Med Chem, 2012).
# Legend:
# Type in all cases: functional, cell-based
# [1] = tested on: A549; test: Cytotoxicity against human A549 cells after 24 hrs by MTT assay; conditions: Homo sapiens, A549, 24 h; read-out: IC50
# Summary of the method: (§1)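 Cell lines from the Navy Medical College, seeded at 8000 cells/well in 96-well plates. Compounds dissolved in DMSO (stock 10 g/L) and freshly diluted in medium. Dilutions were added in duplicate 24 h after seeding, with incubation continued at 37 °C. Viability read by MTT. IC50 taken as the concentration giving 50% growth inhibition, determined following NCCLS recommendations.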
# [2] = Cytotoxicity against human QGY7701 cells after 24 hrs by MTT assay; conditions: QGY7701, 24 h; summary of the method: as §1
# [3] = tested on: SW480; test: Cytotoxicity against human SW480 cells after 24 hrs by MTT assay; conditions: SW480, 24 h; summary of the method: as §1
# [4] = tested on: HeLa; test: Cytotoxicity against human HeLa cells after 24 hrs by MTT assay; conditions: Homo sapiens, HeLa, 24 h; read-out: IC50; summary of the method: as §1
SMILES,IC50 [1],IC50 [2],IC50 [3],IC50 [4]
C=CC1=C(C(=O)N2CCN(c3cccc(Cl)c3)CC2)C(c2ccc(OC)cc2)OC1 (centres undefined),26.8 µM,> 100 µM,> 100 µM,> 100 µM
C=CC1=C(C(=O)Nc2ccc(C)cc2)C(c2ccc(F)cc2)OC1 (centres undefined),> 100 µM,59.2 µM,> 100 µM,> 100 µM
C=CC1=C(C(=O)NCC(C)C)C(c2ccc(Cl)c(Cl)c2)OC1 (centres undefined),> 100 µM,> 100 µM,> 100 µM,60.1 µM
C=CC1=C(C(=O)Nc2ccccc2)C(c2ccc(OC)c(OC)c2)OC1 (centres undefined),> 100 µM,> 100 µM,45.1 µM,5.03 µM
C=CC1=C(C(=O)O)C(c2ccc(F)cc2)OC1 (centres undefined),> 100 µM,> 100 µM,> 100 µM,67.4 µM
C=CC1=C(C(=O)NC2CCCCC2)C(c2ccc(OC)cc2)OC1 (centres undefined),> 100 µM,> 100 µM,> 100 µM,24.8 µM
